EC50, APTT and Selectivity index data for nine compounds are collected here from ChEMBL document CHEMBL1126896, “Preparation and anti-HIV activity of O-acylated heparin and dermatan sulfate derivatives with low anticoagulant effect” (J Med Chem, 1993).

Each structure is given as a SMILES string.

One experiment relates to HuT78. Briefly: Giant-cell formation between persistently HIV-1 infected HUT-78 cells and uninfected MOLT-4 cells. Type of experiment: functional, cell-based. The method in brief:
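MOLT-4 cells were co-cultured with an equal number of HUT-78 cells persistently infected with HIV-1 IIIB or HIV-2 ROD, with varying compound concentrations. Syncytia were counted by flow cytofluorography after 24 h. EC50 is the concentration giving 50% protection against giant-cell formation.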

A short description of experiment [1]: In vitro anticoagulant activity determined by clotting test of activated partial thromboplastin time (APTT) on a pool of human plasma. Type of experiment: functional. The method in brief: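 Activated partial thromboplastin time clotting test on pooled human plasma, run on an automatic coagulometer. Activities were calculated according to the European Pharmacopoeia.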

The test system of experiment [2] is MT4. Briefly: Effective concentration to achieve 50% protection of MT-4 cells against the cytopathic effect of HIV-2. Type of experiment: functional, cell-based.
The test system of experiment [3] is MT4. Briefly: Selectivity index for CC50 (cytotoxic concentration based on reduction of viability of mock-infected MT-4 cells) to that of EC50 against HIV-2. Format: functional. A digest of the protocol:
(§1)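 MT-4 cells at 3 × 10^5 cells/mL were infected with HIV-1 IIIB or HIV-2 ROD at 100 CCID50/mL, or mock-infected, alongside serial compound dilutions. Viability was read by MTT after 5 days at 37 °C. CC50 comes from mock-infected cells and EC50 from protection against cytopathicity. Index = CC50/EC50.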

In experiment [4] the test system is MT4. Briefly: Selectivity index for CC50 (cytotoxic concentration based on the reduction of the viability of mock-infected MT-4 cells) to that of EC50 against HIV-1. Type of experiment: functional. The method in brief:
as §1

The subject of experiment [5] is MT4. Briefly: Effective concentration to achieve 50% protection of MT-4 cells against the cytopathic effect of HIV-1. Format: functional, cell-based.
Where [6] appears, read: Homo sapiens, HuT78, read-out: EC50.
The mark [7] stands for this setting: Homo sapiens, MT4, read-out: EC50.

On to `CCCC(=O)OC/C(=C\C(=O)[O-])O[C@H]1O[C@H](COS(=O)(=O)[O-])[C@@H](O[C@@H]2O[C@@H](C(=O)[O-])[C@@H](O[C@H]3O[C@H](COS(=O)(=O)[O-])[C@@H](O[C@@H]4O[C@@H](C(=O)[O-])[C@@H](O[C@H]5O[C@H](CS(=O)(=O)[O-])[C@@H](O)[C@H](OC(=O)CCC)[C@H]5NS(=O)(=O)[O-])[C@H](OC(=O)CCC)[C@H]4OS(=O)(=O)[O-])[C@H](OC(=O)CCC)[C@H]3NS(=O)(=O)[O-])[C@H](OC(=O)CCC)[C@H]2OS(=O)(=O)[O-])[C@H](OC(=O)CCC)[C@H]1NS(=O)(=O)[O-].[Na+].[Na+].[Na+].[Na+].[Na+].[Na+].[Na+].[Na+].[Na+].[Na+].[Na+]` (stereo in doubt; 4j), for which the results for the EC50 with HuT78 (hut78) and in the experiment on MT4 [2] (mt4) were 10.7 µg/mL and 0.21 µg/mL, respectively. Moreover, in experiment [1], the APTT was found to be 19.8 IU mg-1. In the experiment on MT4 [3], this compound showed a Selectivity index of 2381.

Take `CCCC(=O)OC/C(=C\C(=O)[O-])O[C@H]1O[C@H](COS(=O)(=O)[O-])[C@@H](O[C@@H]2O[C@@H](C(=O)[O-])[C@@H](O[C@H]3O[C@H](COS(=O)(=O)[O-])[C@@H](O[C@@H]4O[C@@H](C(=O)[O-])[C@@H](O[C@H]5O[C@H](CS(=O)(=O)[O-])[C@@H](O)[C@H](OC(=O)CCC)[C@H]5NS(=O)(=O)[O-])[C@H](OC(=O)CCC)[C@H]4OS(=O)(=O)[O-])[C@H](OC(=O)CCC)[C@H]3NS(=O)(=O)[O-])[C@H](OC(=O)CCC)[C@H]2OS(=O)(=O)[O-])[C@H](OC(=O)CCC)[C@H]1NS(=O)(=O)[O-].[Na+].[Na+].[Na+].[Na+].[Na+].[Na+].[Na+].[Na+].[Na+].[Na+].[Na+]` (stereo in doubt; 3c): the concentration giving a half-maximal response (EC50) in the experiment on HuT78 (hut78) was found to be 60.4 µg/mL; with MT4 [2] (mt4), 1.17 µg/mL. The APTT in experiment [1] came out at 7 IU mg-1. Moreover, the figures for the Selectivity index in the experiment on MT4 [4] and with MT4 [3] were 1032 and 282, respectively.

On to `CCCCCCCC(=O)OC/C(=C\C(=O)[O-])OC1OC(COS(=O)(=O)[O-])C(OC2OC(C(=O)[O-])C(OC3OC(COS(=O)(=O)[O-])C(OC4OC(C(=O)[O-])C(OC5OC(CS(=O)(=O)[O-])C(O)C(OC(=O)CCCCCCC)C5NS(=O)(=O)[O-])C(OC(=O)CCCCCCC)C4OS(=O)(=O)[O-])C(OC(=O)CCCCCCC)C3NS(=O)(=O)[O-])C(OC(=O)CCCCCCC)C2OS(=O)(=O)[O-])C(OC(=O)CCCCCCC)C1NS(=O)(=O)[O-].[Na+].[Na+].[Na+].[Na+].[Na+].[Na+].[Na+].[Na+].[Na+].[Na+].[Na+]` (stereo unspecified), for which the values for the EC50 with HuT78 (setting [6]), with MT4 [5] (setting [7]) and with MT4 [2] (setting [7]) were 20 µg/mL, 3.3 µg/mL and more than 23.2 µg/mL, respectively. The results for the Selectivity index in the experiment on MT4 [4] and with MT4 [3] were 6 and more than 1, respectively.

As to `CCCC(=O)OC/C(=C\C(=O)[O-])O[C@H]1O[C@H](COS(=O)(=O)[O-])[C@@H](O[C@@H]2O[C@@H](C(=O)[O-])[C@@H](O[C@H]3O[C@H](COS(=O)(=O)[O-])[C@@H](O[C@@H]4O[C@@H](C(=O)[O-])[C@@H](O[C@H]5O[C@H](CS(=O)(=O)[O-])[C@@H](O)[C@H](OC(=O)CCC)[C@H]5NS(=O)(=O)[O-])[C@H](OC(=O)CCC)[C@H]4OS(=O)(=O)[O-])[C@H](OC(=O)CCC)[C@H]3NS(=O)(=O)[O-])[C@H](OC(=O)CCC)[C@H]2OS(=O)(=O)[O-])[C@H](OC(=O)CCC)[C@H]1NS(=O)(=O)[O-].[Na+].[Na+].[Na+].[Na+].[Na+].[Na+].[Na+].[Na+].[Na+].[Na+].[Na+]` (stereo in doubt; 4b), the EC50 with HuT78 (hut78) was determined as 17.4 µg/mL; in the experiment on MT4 [5] (mt4) it was 20.9 µg/mL. Also, in experiment [1], the APTT was 1.5 IU mg-1. The results for the Selectivity index in the experiment on MT4 [4] and in the experiment with MT4 [3] were more than 24 and more than 50000, respectively.

In experiment [1], `COC1C(NC(C)=O)C(OC2C(C(=O)[O-])OC(OC3C(NC(C)=O)C(OC4C(C(=O)[O-])OC(C)C(OC(=O)CCC(=O)[O-])C4O)OC(COC(=O)CCC(=O)[O-])C3OS(=O)(=O)[O-])C(OC(=O)CCC(=O)[O-])C2OC(=O)CCC(=O)[O-])OC(COC(=O)CCC(=O)[O-])C1OS(=O)(=O)[O-].[Na+].[Na+].[Na+].[Na+].[Na+].[Na+].[Na+].[Na+].[Na+]` (stereo unspecified) displayed an APTT of 9 IU mg-1. The 50% effective concentration (EC50) in the experiment with MT4 [5] (setting [7]) stood at 150 µg/mL; in the experiment with MT4 [2] (setting [7]) it was 50.4 µg/mL. In addition, the results for the Selectivity index in the experiment on MT4 [4] and in the experiment with MT4 [3] were 1.7 and 2, respectively.

As to `CCCC(=O)OC/C(=C\C(=O)[O-])O[C@H]1O[C@H](COS(=O)(=O)[O-])[C@@H](O[C@@H]2O[C@@H](C(=O)[O-])[C@@H](O[C@H]3O[C@H](COS(=O)(=O)[O-])[C@@H](O[C@@H]4O[C@@H](C(=O)[O-])[C@@H](O[C@H]5O[C@H](CS(=O)(=O)[O-])[C@@H](O)[C@H](OC(=O)CCC)[C@H]5NS(=O)(=O)[O-])[C@H](OC(=O)CCC)[C@H]4OS(=O)(=O)[O-])[C@H](OC(=O)CCC)[C@H]3NS(=O)(=O)[O-])[C@H](OC(=O)CCC)[C@H]2OS(=O)(=O)[O-])[C@H](OC(=O)CCC)[C@H]1NS(=O)(=O)[O-].[Na+].[Na+].[Na+].[Na+].[Na+].[Na+].[Na+].[Na+].[Na+].[Na+].[Na+]` (stereo in doubt; 4a), the EC50 was more than 100 µg/mL with HuT78 (hut78) and 115 µg/mL in the experiment with MT4 [5] (mt4). In experiment [1], this compound registered an APTT of 0.3 IU mg-1. Further, the values for the Selectivity index in the experiment with MT4 [4] and with MT4 [3] were more than 4 and more than 7140, respectively.

Regarding `CCCC(=O)OC/C(=C\C(=O)[O-])O[C@H]1O[C@H](COS(=O)(=O)[O-])[C@@H](O[C@@H]2O[C@@H](C(=O)[O-])[C@@H](O[C@H]3O[C@H](COS(=O)(=O)[O-])[C@@H](O[C@@H]4O[C@@H](C(=O)[O-])[C@@H](O[C@H]5O[C@H](CS(=O)(=O)[O-])[C@@H](O)[C@H](OC(=O)CCC)[C@H]5NS(=O)(=O)[O-])[C@H](OC(=O)CCC)[C@H]4OS(=O)(=O)[O-])[C@H](OC(=O)CCC)[C@H]3NS(=O)(=O)[O-])[C@H](OC(=O)CCC)[C@H]2OS(=O)(=O)[O-])[C@H](OC(=O)CCC)[C@H]1NS(=O)(=O)[O-].[Na+].[Na+].[Na+].[Na+].[Na+].[Na+].[Na+].[Na+].[Na+].[Na+].[Na+]` (stereo in doubt; 2d), the half-maximal effective concentration (EC50) was found to be 2.6 µg/mL in the experiment with HuT78 (hut78) and 0.35 µg/mL with MT4 [5] (mt4). In addition, the APTT in experiment [1] was 12 IU mg-1. In addition, in the experiment on MT4 [4], the Selectivity index is more than 1430.

With `COC1C(NC(C)=O)C(OC2C(C(=O)[O-])OC(OC3C(NC(C)=O)C(OC4C(C(=O)[O-])OC(C)C(OC(C)=O)C4O)OC(COC(C)=O)C3OS(=O)(=O)[O-])C(OC(C)=O)C2OC(C)=O)OC(COC(C)=O)C1OS(=O)(=O)[O-].[Na+].[Na+].[Na+].[Na+]` (stereo unspecified), the figures for the concentration giving a half-maximal response (EC50) in the experiment with HuT78 (setting [6]), in the experiment on MT4 [5] (setting [7]) and in the experiment on MT4 [2] (setting [7]) were more than 50 µg/mL, more than 500 µg/mL and 88 µg/mL, respectively. For the same compound, the APTT in experiment [1] is recorded as 1.7 IU mg-1. For the same compound, the Selectivity index in the experiment on MT4 [3] is reported as 5.7.

Compound `CC(=O)N[C@H]1[C@@H](O[C@H]2[C@H](O)[C@@H](OC(C)=O)[C@H](O[C@H]3[C@@H](OS(=O)(=O)[O-])[C@@H](NS(=O)(=O)[O-])[C@@H](O[C@H]4[C@H](O)[C@@H](OS(=O)(=O)[O-])[C@H](O[C@H]5[C@H](O)[C@@H](CO)O[C@@H]5COS(=O)(=O)[O-])O[C@H]4C(=O)[O-])O[C@@H]3COS(=O)(=O)[O-])O[C@@H]2C(=O)[O-])O[C@H](COS(=O)(=O)[O-])[C@@H](O[C@@H]2O[C@@H](C(=O)[O-])[C@@H](O)[C@H](O)[C@H]2OC(C)=O)[C@@H]1O.[Na+].[Na+].[Na+].[Na+].[Na+].[Na+].[Na+].[Na+].[Na+]` returned an APTT in experiment [1] of 11 IU mg-1. In addition, the EC50 in the experiment with MT4 [5] (setting [7]) is 77 µg/mL. In addition, the Selectivity index in the experiment on MT4 [4] is more than 8.
